From PMC8233206 (The Journal of Biological Chemistry, 2021)
Like-named read-outs stand apart in the source and are kept apart here.

Tests used:
HPNE cells = assay: Seahorse XF glycolysis stress assay, glucose-induced ECAR; assay type: cell-based, human
Outline: (§1)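 Seeded 48 h before in growth medium (1.5 × 10⁴ Panc03.27, MDA-MB-231, HPNE; 1.2 × 10⁴ Mia Paca-2; 2.0 × 10⁴ QGP1). MCT1/2 inhibitor 0.5 μM or DMSO added 4 h pre-assay. Medium: DMEM without NaHCO₃, 2 mM glutamine, 5 mM glucose, pH 7.4. Injected in order: 2 mM sodium pyruvate, 10 mM glucose, 2 μM oligomycin, 50 mM 2-DG. Glucose-induced/baseline ECAR ratio, normalized to Hoechst cell counts and 0 mM pyruvate; three experiments.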

QGP1 cells = assay: as above; assay type: cell-based, human
Outline: as §1

Panc03.27 cells = assay: as above; assay type: cell-based, human
Outline: as §1

MDA-MB-231 cells = assay: as above; assay type: cell-based, human
Outline: as §1

Mia Paca-2 cells = assay: as above; assay type: cell-based, human
Outline: as §1

[1] = humans; 230 mM at 5 ml/s injection rate; cited from earlier work
[2] = mice; injection of 80 mM hyperpolarized solution; cited from earlier work
[3] = system: LDH in extracts from HPNE cells; assay: LDH enzyme kinetics in cell extracts; assay type: biochemical, human; conditions: HPNE cell extract
Outline: (§2)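 Cells washed in ice-cold PBS, lysed in ice-cold LDH assay lysis buffer, protein measured by Coomassie. Extract mixed with Tris/NaCl/NADH buffer and Tris/NaCl/pyruvate (0–30 mM). Plate shaken 30 s, then A340 read five times at 30-s intervals; initial velocities from NADH oxidation. Enzyme-free and pyruvate-free controls run. Vmax, Vpeak, apparent Km and Ki from biphasic curve fits. Triplicate, three independent experiments; mean ± SE.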

human recombinant LDHB = human recombinant LDHB (Homo sapiens, UniProt P07195); assay: LDH coupled-enzyme kinetic assay; assay type: biochemical
[4] = system: LDH in extracts from QGP1 cells; assay: LDH enzyme kinetics in cell extracts; assay type: biochemical, human; conditions: QGP1 cell extract
Outline: as §2

[5] = system: LDH in extracts from Panc03.27 cells; assay: LDH enzyme kinetics in cell extracts; assay type: biochemical, human; conditions: Panc03.27 cell extract
Outline: as §2

[6] = system: LDH in extracts from Mia Paca-2 cells; assay: LDH enzyme kinetics in cell extracts; assay type: biochemical, human; conditions: Mia Paca-2 cell extract
Outline: as §2

[7] = system: LDH in extracts from MDA-MB-231 cells; assay: LDH enzyme kinetics in cell extracts; assay type: biochemical, human; conditions: MDA-MB-231 cell extract
Outline: as §2

[8] = biological target: purified human recombinant LDHA (Homo sapiens, UniProt P00338); assay: LDH coupled-enzyme kinetic assay; assay type: biochemical
bovine heart LDH = bovine heart LDH (Bos taurus, UniProt Q5E9B1); assay: LDH coupled-enzyme kinetic assay; assay type: biochemical
[9] = 0.5 μM AZD3965 pretreatment 4 h, 5 mM glucose, vs DMSO control
[10] = read-out: Ki (apparent, substrate inhibition)
[11] = 2 mM sodium pyruvate, medium with 5 mM glucose, DMSO control
[12] = LDH bovine heart, pyruvate 0–30 mM

bovine heart LDH, sequence (Q5E9B1 2-334): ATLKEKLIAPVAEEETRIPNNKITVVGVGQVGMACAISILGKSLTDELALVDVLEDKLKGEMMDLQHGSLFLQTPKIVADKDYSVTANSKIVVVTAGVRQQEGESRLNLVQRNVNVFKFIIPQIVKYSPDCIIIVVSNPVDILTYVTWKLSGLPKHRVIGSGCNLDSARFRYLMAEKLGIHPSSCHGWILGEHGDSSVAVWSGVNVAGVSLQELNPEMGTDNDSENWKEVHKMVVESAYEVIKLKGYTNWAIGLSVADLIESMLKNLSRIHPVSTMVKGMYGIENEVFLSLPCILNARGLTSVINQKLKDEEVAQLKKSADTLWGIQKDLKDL
human recombinant LDHB, sequence (P07195 whole entry): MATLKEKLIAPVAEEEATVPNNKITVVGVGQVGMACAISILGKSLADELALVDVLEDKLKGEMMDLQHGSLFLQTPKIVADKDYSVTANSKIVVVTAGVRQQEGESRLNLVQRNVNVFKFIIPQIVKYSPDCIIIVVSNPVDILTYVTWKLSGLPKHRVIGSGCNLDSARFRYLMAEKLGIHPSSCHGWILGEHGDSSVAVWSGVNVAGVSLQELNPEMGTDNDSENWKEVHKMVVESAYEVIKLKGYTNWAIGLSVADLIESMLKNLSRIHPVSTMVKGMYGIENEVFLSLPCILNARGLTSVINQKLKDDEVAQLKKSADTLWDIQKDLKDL

Q: What does the source list for `Cc1[nH]nc(C(F)(F)F)c1Cc1sc2c(c1C(=O)N1C[C@](C)(O)CO1)c(=O)n(C)c(=O)n2C(C)C` [AZD3965, reference compound]?
A: Effect on 2 mM pyruvate-induced inhibition of glucose-stimulated ECAR (HPNE cells; [9]): blocked; Effect on 2 mM pyruvate-induced inhibition of glucose-stimulated ECAR (QGP1 cells; [9]): blocked; Effect on 2 mM pyruvate-induced inhibition of glucose-stimulated ECAR (Panc03.27 cells; [9]): blocked; Effect on 2 mM pyruvate-induced inhibition of glucose-stimulated ECAR (MDA-MB-231 cells; [9]): no significant effects; Effect on 2 mM pyruvate-induced inhibition of glucose-stimulated ECAR (Mia Paca-2 cells; [9]): blocked

Q: Which Blood pyruvate concentration [1] does the source give for `CC(=O)[13C](=O)O` [[1-^13C]pyruvate] here?
A: The Blood pyruvate concentration was ≥ 2 mM.

Q: And the Blood pyruvate concentration [2]?
A: The Blood pyruvate concentration was ~8 mM.

Q: With `CC(=O)C(=O)O` [pyruvate] as the molecule, how does the “Vmaz (maximal initial velocity from activation curve fit)” value (shortened to “Vmaz”) [3] read?
A: Its value is 2.71 ± 0.08 ΔAbs/s∗10^−3/μg protein.

Q: What about the “Vpeak (peak initial velocity of the biphasic curve fit)” value (from here on “Vpeak”) [3] of the same molecule?
A: The value was 1.98 ΔAbs/s∗10^−3/μg protein.

Q: What about the Ki [3, 10] of the same molecule?
A: Its Ki is 2.67 ± 0.2 mM.

Q: And the Km ([3]; read-out: Km (apparent))?
A: Its Km is 90 ± 10 µM.

Q: And the “Decrease of glucose-stimulated ECAR” value (HPNE cells; [11])?
A: Its value is “less than 10%”.

Q: What about the Ki (human recombinant LDHB) of the same molecule?
A: Its Ki is 2.88 ± 0.4 mM.

Q: What about the “Vmaz” value (human recombinant LDHB; rLDHB, pyruvate 0–30 mM) of the same molecule?
A: The value was 1.00 ± 0.05 ΔAbs/s∗10^−3/μg protein.

Q: What about the “Vpeak” value (human recombinant LDHB; rLDHB, pyruvate 0–30 mM) of the same molecule?
A: The value was 0.75 ΔAbs/s∗10^−3/μg protein.

Q: And the “Vmaz” value [4]?
A: Its value is 1.85 ± 0.05 ΔAbs/s∗10^−3/μg protein.

Q: What about the “Vpeak” value [4] of the same molecule?
A: The value was 1.42 ΔAbs/s∗10^−3/μg protein.

Q: And the Ki [4, 10]?
A: Its Ki is 3.42 ± 0.25 mM.

Q: What about the Km ([4]; read-out: Km (apparent)) of the same molecule?
A: Its Km is 80 ± 10 µM.

Q: What about the “Vmaz” value [5] of the same molecule?
A: Its value is 2.00 ± 0.07 ΔAbs/s∗10^−3/μg protein.

Q: And the “Vpeak” value [5]?
A: The value was 1.56 ΔAbs/s∗10^−3/μg protein.

Q: And the Ki [5, 10]?
A: The Ki was 2.33 ± 0.21 mM.

Q: And the Km ([5]; read-out: Km (apparent))?
A: The Km was 50 µM.

Q: What about the “Vmaz” value [6] of the same molecule?
A: The value was 0.88 ± 0.03 ΔAbs/s∗10^−3/μg protein.

Q: What about the “Vpeak” value [6] of the same molecule?
A: Its value is 0.66 ΔAbs/s∗10^−3/μg protein.

Q: And the Ki [6, 10]?
A: The Ki was 4.26 ± 0.32 mM.

Q: And the Km ([6]; read-out: Km (apparent))?
A: The Km was 110 ± 10 µM.

Q: What about the “Vmaz” value [7] of the same molecule?
A: The value was 2.98 ± 0.17 ΔAbs/s∗10^−3/μg protein.

Q: And the “Vpeak” value [7]?
A: Its value is 2.20 ΔAbs/s∗10^−3/μg protein.

Q: And the Ki [7, 10]?
A: Its Ki is 3.39 ± 0.5 mM.

Q: What about the Km ([7]; read-out: Km (apparent)) of the same molecule?
A: Its Km is 100 ± 20 µM.

Q: And the “Decrease of glucose-stimulated ECAR” value (QGP1 cells; [11])?
A: The value was > 30%.

Q: What about the “Decrease of glucose-stimulated ECAR” value (Panc03.27 cells; [11]) of the same molecule?
A: The value was > 30%.

Q: What about the “Decrease of glucose-stimulated ECAR” value (MDA-MB-231 cells; [11]) of the same molecule?
A: Its value is > 30%.

Q: What about the Ki [8] of the same molecule?
A: Its Ki is 5.33 ± 0.49 mM.

Q: What about the “Vmaz” value ([8]; rLDHA, pyruvate 0–30 mM) of the same molecule?
A: Its value is 1.00 ± 0.04 ΔAbs/s∗10^−3/μg protein.

Q: And the “Vpeak” value ([8]; rLDHA, pyruvate 0–30 mM)?
A: The value was 0.75 ΔAbs/s∗10^−3/μg protein.

Q: What about the Ki (bovine heart LDH) of the same molecule?
A: Its Ki is 1.75 ± 0.11 mM.

Q: And the “Vmaz” value (bovine heart LDH; [12])?
A: The value was 3.23 ± 0.10 ΔAbs/s∗10^−3/μg protein.

Q: What about the “Vpeak” value (bovine heart LDH; [12]) of the same molecule?
A: Its value is 2.08 ΔAbs/s∗10^−3/μg protein.

Q: And the “Decrease of glucose-stimulated ECAR” value (Mia Paca-2 cells; [11])?
A: Its value is > 30%.
